pIC50: −log10 of the molar value. Activity calls are given as the source filed them.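 Rule for the calls: active = concentration giving half-maximal inhibition of the luciferase signal, from the fitted curve, at 5 µM or lower; inactive = half-inhibition concentration above 5 µM.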
Target: Nuclear receptor subfamily 5 group A member 2 (Homo sapiens) (UniProt O00482)
Test: potency against LRH1-driven Cyp19 reporter – cell-based, HEK293T, Cyp19 aromatase-luciferase, luminescence, powder samples, dose response (AID 488782)
Conditions: 20 h
Outline: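 Assay system: HEK293T cells carrying LRH1 plus Cyp19-luciferase reporter; timing: bulk transfection 24 h before replating, compound exposure 20 h; measured by: luminescence from luciferase reporter; measure: IC50 from sigmoidal fit of DMSO-normalized inhibition; repeats: triplicate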

Sequence of Nuclear receptor subfamily 5 group A member 2 (Homo sapiens) (O00482 whole entry, looked up): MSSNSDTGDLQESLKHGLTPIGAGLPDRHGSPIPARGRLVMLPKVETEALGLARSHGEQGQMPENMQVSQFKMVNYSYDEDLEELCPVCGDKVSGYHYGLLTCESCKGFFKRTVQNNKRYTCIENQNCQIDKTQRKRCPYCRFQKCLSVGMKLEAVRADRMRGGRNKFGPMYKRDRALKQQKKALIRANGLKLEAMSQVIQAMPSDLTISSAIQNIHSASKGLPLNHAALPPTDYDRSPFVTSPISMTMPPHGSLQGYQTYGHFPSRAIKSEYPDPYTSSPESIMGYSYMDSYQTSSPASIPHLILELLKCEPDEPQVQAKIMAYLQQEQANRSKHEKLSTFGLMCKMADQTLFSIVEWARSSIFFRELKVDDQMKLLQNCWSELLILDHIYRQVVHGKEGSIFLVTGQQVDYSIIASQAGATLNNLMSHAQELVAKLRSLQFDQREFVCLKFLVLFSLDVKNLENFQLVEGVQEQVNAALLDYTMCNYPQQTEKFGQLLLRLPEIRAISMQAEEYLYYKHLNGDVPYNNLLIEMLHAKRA

Row | Compound | pIC50 | fold change, lower = inhibition (at 10 µM (top of the series))
1 | O=c1cc(N2CCN(c3nc(-c4ccccc4)ns3)CC2)[nH]c(=O)n1C1CCCCC1 | 5.32 | 
2 | O=c1cc(N2CCN(c3ccnc4cc(Cl)ccc34)CC2)[nH]c(=O)n1C1CCCCC1 | 5.40 | 
3 | CCn1c(=O)cc(N2CCN(c3cccc(Cl)c3)CC2)[nH]c1=O | 5.38 | 
4 | O=c1cc(N2CCN(c3cccc(Cl)c3)CC2)[nH]c(=O)n1C1CCCCC1 | 5.43 | 
5 | O=c1cc(N2CCN(c3ccccc3)CC2)[nH]c(=O)n1C1CCCCC1 | 5.59 | 
6 | O=c1cc(N2CCN(Cc3ccc(Cl)cc3)CC2)[nH]c(=O)n1C1CCCCC1 |  | inactive
7 | Cn1c(=O)cc(N2CCN(c3cccc(Cl)c3)CC2)[nH]c1=O | 5.96 | 
8 | CCn1c(=O)cc(N2CCN(c3cccc(C(F)(F)F)c3)CC2)[nH]c1=O | 6.00 | 

Continued by rising pIC50, values first:

Row | pIC50 | fold change, lower = inhibition (at 10 µM (top of the series)) | Compound
9 | 6.04 |  | O=c1cc(N2CCN(C3CCCCC3)CC2)[nH]c(=O)n1C1CCCCC1
10 | 6.24 |  | C=CCn1c(=O)cc(N2CCN(c3cccc(C(F)(F)F)c3)CC2)[nH]c1=O
11 | 6.27 |  | O=c1cc(N2CCN(c3cccc(Cl)n3)CC2)[nH]c(=O)n1C1CCCCC1
12 | 6.37 |  | O=c1cc(N2CCN(c3cccc(Cl)c3Cl)CC2)[nH]c(=O)n1C1CCCCC1
13 | 6.49 |  | O=c1cc(N2CCN(c3cccc(C(F)(F)F)c3)CC2)[nH]c(=O)n1C1CCCCC1
14 | 6.96 |  | CC(C)Cn1c(=O)cc(N2CCN(c3cccc(C(F)(F)F)c3)CC2)[nH]c1=O

Source: PubChem BioAssay AID488782 (The Scripps Research Institute Molecular Screening Center, 2010)
